What all share (format): functional
One assay concerns Enterobacter cloacae. Briefly: Antibacterial activity was determined against gram negative organism, Enterobacter cloacae MA2646. The settings on record: Enterobacter cloacae; read-out: MIC.
In another assay the test system is Pseudomonas aeruginosa. Briefly: Antibacterial activity was determined against gram negative organism, Pseudomonas aeruginosa UI-18. The settings on record: Pseudomonas aeruginosa; read-out: MIC. In a few lines:
(§1)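 MIC (µg/mL) by standard microtitration against a panel of 10 Gram-positive and Gram-negative organisms; values averaged from multiple experiments.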

In assay [1] the test system is Streptococcus pyogenes. As to the kind of experiment: The in vivo potency was determined in female charles river CD-1 mice infected with Streptococcus pyogenes after peroral administration. To be noted: Streptococcus pyogenes, po; read-out: PD50. In a few lines:
(§2)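 Acute lethal systemic infection in female CD-1 mice, 16 mice per route; single dose given orally by gavage at the time of challenge; median protective dose (PD50, mg/kg) determined.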

The test system of assay [2] is Bacteria. Briefly: Antibacterial activity was determined against gram negative organism, Providencia rettgeri. M1771. To be noted: Bacteria; read-out: MIC. In a few lines:
as §1

In assay [3] the test system is Escherichia coli. As to the kind of experiment: The in vivo potency was determined in female charles river CD-1 mice infected with Escherichia coli after peroral administration. To be noted: Escherichia coli, po; read-out: PD50. In a few lines:
as §2

The target in assay [4] is DNA gyrase (Escherichia coli) (UniProt P0AES6+P0AES4). As to the kind of experiment: Minimum inhibitory concentration against Escherichia coli DNA-gyrase in supercoiling assay.
The test system of assay [5] is Bacteria. Briefly: MIC ratio measured as the mean MICs of gram-positive bacteria. In a few lines:
(§3)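 Geometric mean of the microtitration MICs (µg/mL) over the Gram-negative organisms, and separately over the Gram-positive organisms, of the 10-strain panel; individual MICs averaged from multiple experiments.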

In assay [6] the test system is Staphylococcus aureus. As to the kind of experiment: Antibacterial activity was determined against gram positive organism, Staphylococcus aureus UC76. In a few lines:
as §1

For assay [7], the system named is Escherichia coli. Briefly: Antibacterial activity was determined against gram negative organism, Escherichia coli vogel. To be noted: Escherichia coli; read-out: MIC. In a few lines:
as §1

Assay [8] has as its system Bacteria. Briefly: MIC ratio measured as the mean MICs of gram-negative bacteria. In a few lines:
as §3

A further assay deals with Streptococcus pneumoniae. As to the kind of experiment: Antibacterial activity was determined against gram positive organism, Streptococcus pneumoniae SV-1. The settings on record: Streptococcus pneumoniae; read-out: MIC. In a few lines: as §1
Assay [9] concerns Staphylococcus aureus. As to the kind of experiment: Antibacterial activity was determined against gram positive organism, Staphylococcus aureus H228. The settings on record: Staphylococcus aureus; read-out: MIC. In a few lines:
as §1

The subject of assay [10] is Escherichia coli. As to the kind of experiment: The in vivo potency was determined in female charles river CD-1 mice infected with Escherichia coli after sc administration. To be noted: Escherichia coli, sc; read-out: PD50. In a few lines: (§4)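 Acute lethal systemic infection in female CD-1 mice, 16 mice per route; single subcutaneous dose given at the time of challenge; median protective dose (PD50, mg/kg) determined.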

The test system of a further assay is Klebsiella pneumoniae. Briefly: Antibacterial activity was determined against gram negative organism, Klebsiella pneumoniae MGH-2. To be noted: Klebsiella pneumoniae; read-out: MIC. In a few lines: as §1
In assay [11] the test system is Streptococcus pyogenes. Briefly: Antibacterial activity was determined against gram positive organism, Streptococcus pyogenes C203. To be noted: Streptococcus pyogenes; read-out: MIC. In a few lines: as §1
Another assay relates to Enterococcus faecalis. Briefly: Antibacterial activity was determined against gram positive organism, Streptococcus faecalis MGH-2. To be noted: Enterococcus faecalis; read-out: MIC. In a few lines:
as §1

Assay [12] has as its system Streptococcus pyogenes. As to the kind of experiment: The in vivo potency was determined in female charles river CD-1 mice infected with Streptococcus pyogenes after sc administration. To be noted: Streptococcus pyogenes, sc; read-out: PD50. In a few lines:
as §4

[13] abbreviates: Staphylococcus aureus, read-out: MIC.

Values after ≈ are worked out from the molar mass of the structure shown.

For `CC1CN(c2c(F)cc3c(=O)c(C(=O)O)cn(C4CC4)c3c2Cl)CCN1` (centres undefined), the MIC was 0.025 µg/mL (≈ 0.0658 µM) in the assay on Enterobacter cloacae; 0.8 µg/mL (≈ 2.11 µM) in the assay with Pseudomonas aeruginosa; 0.2 µg/mL (≈ 0.527 µM) in the assay on Bacteria [2]; 2.5 µg/mL (≈ 6.58 µM) in assay [4]; 0.05 µg/mL (≈ 0.132 µM) in the assay on Staphylococcus aureus [6] (setting [13]); 0.025 µg/mL (≈ 0.0658 µM) in the assay with Escherichia coli [7]. Further, the MIC in the assay on Streptococcus pneumoniae was found to be 0.2 µg/mL (≈ 0.527 µM); with Staphylococcus aureus [9] it was 0.2 µg/mL (≈ 0.527 µM); in the assay with Klebsiella pneumoniae it was 0.05 µg/mL (≈ 0.132 µM); with Streptococcus pyogenes [11], 0.2 µg/mL (≈ 0.527 µM); in the assay with Enterococcus faecalis, 0.2 µg/mL (≈ 0.527 µM). Further, the ED50 with Streptococcus pyogenes [1] worked out at 6 mg/kg; with Escherichia coli [3], 0.6 mg/kg; in the assay on Escherichia coli [10] it was 0.2 mg/kg; with Streptococcus pyogenes [12] it was 3 mg/kg. For the same compound, in the assay on Bacteria [5], the “Geometric mean MIC over Gram-positive bacteria (µg/mL)” value worked out at 0.15. Also, in the assay with Bacteria [8], the Geometric mean MIC over Gram-negative bacteria (µg/mL) amounted to 0.087.
With `CC1COc2c(N3CCC(N)C3)c(F)c(N)c3c(=O)c(C(=O)O)cn1c23` (centres undefined), the MIC was determined as 0.8 µg/mL (≈ 2.21 µM) in the assay on Enterobacter cloacae; 1.6 µg/mL (≈ 4.42 µM) in the assay with Pseudomonas aeruginosa; 1.6 µg/mL (≈ 4.42 µM) in the assay on Bacteria [2]; 2.5 µg/mL (≈ 6.9 µM) in assay [4]; 0.2 µg/mL (≈ 0.552 µM) in the assay on Staphylococcus aureus [6] (setting [13]); 0.4 µg/mL (≈ 1.1 µM) in the assay on Escherichia coli [7]. In addition, the MIC was 0.8 µg/mL (≈ 2.21 µM) in the assay with Streptococcus pneumoniae; 0.8 µg/mL (≈ 2.21 µM) in the assay with Staphylococcus aureus [9]; 0.4 µg/mL (≈ 1.1 µM) with Klebsiella pneumoniae; 1.6 µg/mL (≈ 4.42 µM) in the assay on Streptococcus pyogenes [11]; 0.8 µg/mL (≈ 2.21 µM) in the assay on Enterococcus faecalis. For the same compound, the ED50 in the assay with Escherichia coli [3] was greater than 100 mg/kg; with Escherichia coli [10], 23 mg/kg. In the assay on Bacteria [5], the “Geometric mean MIC over Gram-positive bacteria (µg/mL)” value turned out to be 0.7. For the same compound, in the assay on Bacteria [8], the Geometric mean MIC over Gram-negative bacteria (µg/mL) was determined as 0.8.
In the case of `O=C(O)c1cn(C2CC2)c2c(Cl)c(N3CCNCC3)c(F)cc2c1=O`, the MIC came to 0.025 µg/mL (≈ 0.0683 µM) in the assay on Enterobacter cloacae; 0.4 µg/mL (≈ 1.09 µM) in the assay with Pseudomonas aeruginosa; 0.1 µg/mL (≈ 0.273 µM) in the assay on Bacteria [2]; 0.5 µg/mL (≈ 1.37 µM) in [4]; 0.05 µg/mL (≈ 0.137 µM) in the assay with Staphylococcus aureus [6] (setting [13]); 0.025 µg/mL (≈ 0.0683 µM) in the assay on Escherichia coli [7]. Besides, the MIC stood at 0.1 µg/mL (≈ 0.273 µM) in the assay with Streptococcus pneumoniae; 0.1 µg/mL (≈ 0.273 µM) in the assay with Staphylococcus aureus [9]; 0.05 µg/mL (≈ 0.137 µM) in the assay with Klebsiella pneumoniae; 0.2 µg/mL (≈ 0.547 µM) with Streptococcus pyogenes [11]; 0.4 µg/mL (≈ 1.09 µM) with Enterococcus faecalis. In addition, the ED50 in the assay with Escherichia coli [3] came to 0.8 mg/kg; in the assay with Escherichia coli [10], 0.4 mg/kg. For the same compound, the “Geometric mean MIC over Gram-positive bacteria (µg/mL)” value in the assay with Bacteria [5] came to 0.13. Also, the Geometric mean MIC over Gram-negative bacteria (µg/mL) with Bacteria [8] was determined as 0.066.
On to `Nc1c(F)c(N2CCNCC2)c(Cl)c2c1c(=O)c(C(=O)O)cn2C1CC1`, for which the MIC is 0.025 µg/mL (≈ 0.0657 µM) with Enterobacter cloacae; 0.8 µg/mL (≈ 2.1 µM) in the assay on Pseudomonas aeruginosa; 0.1 µg/mL (≈ 0.263 µM) in the assay on Bacteria [2]; 1 µg/mL (≈ 2.63 µM) in assay [4]; 0.025 µg/mL (≈ 0.0657 µM) in the assay with Staphylococcus aureus [6] (setting [13]); 0.025 µg/mL (≈ 0.0657 µM) with Escherichia coli [7]. Besides, the MIC in the assay with Streptococcus pneumoniae is 0.1 µg/mL (≈ 0.263 µM); with Staphylococcus aureus [9], 0.1 µg/mL (≈ 0.263 µM); with Klebsiella pneumoniae it was 0.05 µg/mL (≈ 0.131 µM); with Streptococcus pyogenes [11] it was 0.2 µg/mL (≈ 0.525 µM); in the assay on Enterococcus faecalis, 0.1 µg/mL (≈ 0.263 µM). For the same compound, the ED50 with Streptococcus pyogenes [1] stood at 26 mg/kg; in the assay with Escherichia coli [3], 2 mg/kg; in the assay on Escherichia coli [10], 0.5 mg/kg; with Streptococcus pyogenes [12] it was 10 mg/kg. For the same compound, the “Geometric mean MIC over Gram-positive bacteria (µg/mL)” value in the assay on Bacteria [5] is on record as 0.087. The Geometric mean MIC over Gram-negative bacteria (µg/mL) in the assay on Bacteria [8] stood at 0.076.
Take `CCNCC1CCN(c2c(F)cc3c(=O)c(C(=O)O)cn(C4CC4)c3c2Cl)C1` (centres undefined): the MIC stood at 0.05 µg/mL (≈ 0.123 µM) in the assay with Enterobacter cloacae; 0.8 µg/mL (≈ 1.96 µM) in the assay with Pseudomonas aeruginosa; 0.2 µg/mL (≈ 0.49 µM) in the assay on Bacteria [2]; 0.25 µg/mL (≈ 0.613 µM) in [4]; 0.003 µg/mL (≈ 0.00736 µM) in the assay on Staphylococcus aureus [6] (setting [13]); 0.05 µg/mL (≈ 0.123 µM) with Escherichia coli [7]. The MIC with Streptococcus pneumoniae was 0.003 µg/mL (≈ 0.00736 µM); in the assay with Staphylococcus aureus [9], 0.013 µg/mL (≈ 0.0319 µM); in the assay on Klebsiella pneumoniae, 0.1 µg/mL (≈ 0.245 µM); in the assay with Streptococcus pyogenes [11] it was 0.006 µg/mL (≈ 0.0147 µM); in the assay with Enterococcus faecalis, 0.013 µg/mL (≈ 0.0319 µM). Also, the ED50 came out at 4 mg/kg in the assay with Escherichia coli [3] and 1 mg/kg with Escherichia coli [10]. Also, in the assay with Bacteria [5], the “Geometric mean MIC over Gram-positive bacteria (µg/mL)” value is listed as 0.006. Also, the Geometric mean MIC over Gram-negative bacteria (µg/mL) in the assay with Bacteria [8] was 0.13.
Turning to `CC1COc2c(N3CCC(N)C3)c(F)cc3c(=O)c(C(=O)O)cn1c23` (centres undefined), the MIC with Enterobacter cloacae came to 0.4 µg/mL (≈ 1.15 µM); with Pseudomonas aeruginosa, 0.4 µg/mL (≈ 1.15 µM); with Bacteria [2], 0.8 µg/mL (≈ 2.3 µM); in [4], 0.75 µg/mL (≈ 2.16 µM); against Staphylococcus aureus [6] it was 0.1 µg/mL (≈ 0.288 µM); with Escherichia coli [7], 0.4 µg/mL (≈ 1.15 µM). Moreover, the MIC amounted to 0.8 µg/mL (≈ 2.3 µM) in the assay with Streptococcus pneumoniae; 1.6 µg/mL (≈ 4.61 µM) in the assay with Staphylococcus aureus [9]; 0.4 µg/mL (≈ 1.15 µM) with Klebsiella pneumoniae; 0.2 µg/mL (≈ 0.576 µM) in the assay with Streptococcus pyogenes [11]; 1.6 µg/mL (≈ 4.61 µM) in the assay on Enterococcus faecalis. The ED50 in the assay on Escherichia coli [3] was 29 mg/kg; in the assay with Escherichia coli [10] it was 2 mg/kg. In addition, the “Geometric mean MIC over Gram-positive bacteria (µg/mL)” value with Bacteria [5] is listed as 0.53. Moreover, in the assay with Bacteria [8], the Geometric mean MIC over Gram-negative bacteria (µg/mL) is 0.46.

The values are drawn from ChEMBL document CHEMBL1125826, “Synthesis and biological activity of 5-amino- and 5-hydroxyquinolones, and the overwhelming influence of the remote N1-substituent in determining the structure-activity relationship” (1991).
